Source: publication PMC6013806 (Chemical Science, 2016)
One block for each compound: values may come before it.

Assays:
[1] = tested on: MMP-2 in rat renal myofibroblasts; assay: MMP-2 levels by gelatin zymography, rat renal myofibroblasts; type: cell-based
In short: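 Rat renal myofibroblasts were isolated from injured kidneys 3 days after unilateral ureteric obstruction. They were exposed to test compound at 16.8 nM (≃100 ng mL−1) for 72 h, with or without an RXFP1 antagonist (relaxin B-chain Arg13/Arg17→Lys); H2 relaxin was run at equivalent concentration. MMP-2 in media diluted 1:5–1:10 was read by gelatin zymography and densitometry. Three experiments were run in duplicate.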

[2] = biological target: Relaxin Family Peptide Receptor 1 (RXFP1), human, stably expressed in HEK-293T cells (human) (UniProt Q9HBX9); assay: competition binding with Eu3+-labelled H2 relaxin on whole cells
human RXFP1 [3] = biological target: T1, human RXFP1 (Homo sapiens, UniProt Q9HBX9); assay: Competition binding with europium-labelled H2 relaxin in HEK-RXFP1 cells; conditions: HEK-293T cells stably expressing RXFP1; compared with B7-33
T1 sequence (Q9HBX9 1-757): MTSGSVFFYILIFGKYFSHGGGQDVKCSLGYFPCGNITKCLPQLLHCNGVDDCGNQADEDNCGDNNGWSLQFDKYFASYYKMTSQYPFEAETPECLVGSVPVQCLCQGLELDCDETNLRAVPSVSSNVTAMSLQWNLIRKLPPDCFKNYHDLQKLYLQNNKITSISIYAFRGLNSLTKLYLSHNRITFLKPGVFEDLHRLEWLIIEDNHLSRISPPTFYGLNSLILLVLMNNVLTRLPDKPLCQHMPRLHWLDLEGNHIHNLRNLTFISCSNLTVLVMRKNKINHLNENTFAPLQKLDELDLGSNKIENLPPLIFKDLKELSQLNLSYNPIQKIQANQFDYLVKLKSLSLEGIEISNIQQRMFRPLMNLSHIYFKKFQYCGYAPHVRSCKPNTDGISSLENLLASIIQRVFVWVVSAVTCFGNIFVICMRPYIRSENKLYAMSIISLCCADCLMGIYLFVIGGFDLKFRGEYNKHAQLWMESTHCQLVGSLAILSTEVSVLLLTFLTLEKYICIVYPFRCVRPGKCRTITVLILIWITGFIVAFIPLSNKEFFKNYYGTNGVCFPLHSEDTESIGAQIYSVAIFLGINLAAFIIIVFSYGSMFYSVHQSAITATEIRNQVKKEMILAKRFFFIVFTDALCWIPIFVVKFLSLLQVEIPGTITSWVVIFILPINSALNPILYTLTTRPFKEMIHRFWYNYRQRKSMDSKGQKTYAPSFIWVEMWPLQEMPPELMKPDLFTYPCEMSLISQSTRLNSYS
In short: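 Whole-cell competition binding on HEK-293T cells stably transfected with RXFP1. Cells were grown in RPMI 1640 with 10% FCS, penicillin, streptomycin and 2 mM L-glutamine, then plated on poly-L-lysine-coated wells. Eu3+-labelled H2 relaxin was competed by increasing concentrations of unlabelled test peptide. % specific binding was measured in triplicate wells, repeated ≥3 times; one-site fit gave pIC50.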

human RXFP1 [4] = biological target: T1, human RXFP1; assay: cAMP reporter gene assay, HEK-293T cells expressing human RXFP1; type: cell-based; conditions: HEK-293T cells stably expressing RXFP1
In short: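 HEK-293T cells expressing human RXFP1 were co-transfected with a pCRE β-galactosidase cAMP reporter plasmid and plated. After 24 h they were incubated with increasing concentrations of test peptide in parallel with H2 relaxin. Points were run in triplicate, with ≥3 independent experiments; pEC50 values were derived.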

[5] = cited from earlier work
[6] = cited from earlier work; remark: listed apart in the source

Compound: Cc1cc(Cn2cnc3c2C[C@@H](C(=O)O)N(C(=O)C(c2ccccc2)c2ccccc2)C3)ccc1N(C)C [PD123319]
effect of antagonist alone on basal MMP-2 expression ([1]; antagonist alone): neither the RXFP1 nor AT2 receptor antagonists alone affected basal MMP-2 expression
effect of antagonist on MMP-promoting effects of B7-33 ([1]; rat renal myofibroblasts treated with B7-33): completely blocked

pKi [2]: 5.54
Compound: B7-33 (H2 relaxin B-chain-only analogue) (peptide)

binding affinity at HEK-RXFP1 (in words) (human RXFP1 [3]): no change
cAMP activity at HEK-RXFP1 (in words) (human RXFP1 [4]): no change
Compound: AcB7-33: Acetylated B7-33 (Ac-VIKLCGRELVRAQIAICGMSTWSKRSL-NH2; cysteine pairing not given here; UniProt P04090 31-57, looked up, fragment)

Compound: B1-29: native H2 relaxin B-chain with 29 residues
solubility in water [5]: insoluble in water
functional activity [6]: functionally inactive

pKi [2]: 8.96
Compound: Human gene-2 relaxin (ligand)
